# Experimental data pooled from the literature.
# Protocols differ between the studies behind these lines.
# Target: Serine/threonine-protein kinase Chk1 (CHEK1, Homo sapiens, UniProt O14757)
# Residues used in one study (O14757 1-476): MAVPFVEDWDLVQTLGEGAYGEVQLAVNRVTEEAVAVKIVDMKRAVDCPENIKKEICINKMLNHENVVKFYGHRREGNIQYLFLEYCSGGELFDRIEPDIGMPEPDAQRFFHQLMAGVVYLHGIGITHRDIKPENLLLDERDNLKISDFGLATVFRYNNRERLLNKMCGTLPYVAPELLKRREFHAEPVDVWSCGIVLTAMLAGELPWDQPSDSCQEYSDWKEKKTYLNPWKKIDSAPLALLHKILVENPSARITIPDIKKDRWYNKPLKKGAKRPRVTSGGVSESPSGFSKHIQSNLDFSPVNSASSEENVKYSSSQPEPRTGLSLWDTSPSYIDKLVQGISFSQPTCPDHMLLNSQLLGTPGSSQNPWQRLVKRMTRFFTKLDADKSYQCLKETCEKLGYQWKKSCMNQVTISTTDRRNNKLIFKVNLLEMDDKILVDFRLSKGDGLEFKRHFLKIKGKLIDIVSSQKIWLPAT
Compound,read-out,action,technique,tested at,quantity,result
CCCCC(=O)Nc1ccc(-c2ccc3ncn(CCC)c(=O)c3c2)cn1,binding,,competition with immobilised ligand,0.5 µM,remaining binding,86%
C1=C/COCc2cc(ccc2OCCN2CCCC2)Nc2nccc(n2)-c2cccc(c2)COC/1,cell-free assay,,,0.1 µM,remaining signal,100%
C=CC(=O)N1CCC[C@@H](n2nc(-c3ccc(Oc4ccccc4)cc3)c3c(N)ncnc32)C1,enzyme activity,inhibitor,,1 µM,inhibition,10%
C[C@H]1CC[C@H](n2c3cnccc3c3cnc(Nc4ccc5c(n4)CCN(C(=O)CO)C5)nc32)CC1,cell-free assay,,,1 µM,remaining signal,93%
COc1ccc2oc(-c3ccc4nc(N)oc4c3)c/c(=N\c3ccccc3NC(=O)CCN)c2c1,binding,,,1 µM,remaining binding,87%
C#Cc1cnc(Nc2ccnc(CO)c2)nc1Nc1ccccc1S(C)(=O)=NC#N (stereo not drawn),cell-free assay,,,1 µM,remaining signal,38%
CC#CC(=O)N1CCC[C@H]1c1nc(-c2ccc(C(=O)Nc3ccccn3)cc2)c2c(N)nccn12,enzyme activity,inhibitor,,1 µM,inhibition,20%
N#Cc1ccc(NC(=O)Nc2ccccc2)cc1,cell-free assay,,competition with immobilised ligand,25 µM,remaining binding,91%
COc1ccc2[nH]c3c4[nH]c5ccc(OC)cc5c4c4c(c3c2c1)C(=O)NC4=O,binding,,,1 µM,remaining binding,12%
